# Measured values taken from ChEMBL document CHEMBL1148754, “4- and 5-aroylindoles as novel classes of potent antitubulin agents” (J Med Chem, 2007).
# Key:
# KB = assay: Growth inhibition of human KB cells after 72 hrs by methylene blue dye assay; format: functional, cell-based
# In short: (§1)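 Antiproliferative screen in human cancer lines: KB (oral epidermoid carcinoma), HT29 (colorectal carcinoma), H460 (non-small cell lung carcinoma), TSGH and MKN45 (stomach carcinoma), plus KB-VIN10, an MDR-positive line overexpressing P-gp 170/MDR. Potency is reported as IC50.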
# [1] = Growth inhibition of human KB-vin10 cells after 72 hrs by methylene blue dye assay; format: functional; details: KB-VIN10, 72 h; in short: as §1
# NCI-H460 = assay: Growth inhibition of human H460 cells after 72 hrs by methylene blue dye assay; format: functional, cell-based; details: NCI-H460, 72 h; in short: as §1
# HT-29 = assay: Growth inhibition of human HT29 cells after 72 hrs by methylene blue dye assay; format: functional, cell-based; details: HT-29, 72 h; in short: as §1
# TSGH = assay: Growth inhibition of human TSGH cells after 72 hrs by methylene blue dye assay; format: functional, cell-based; in short: as §1
# MKN-45 = assay: Growth inhibition of human MKN45 cells after 72 hrs by methylene blue dye assay; format: functional, cell-based; details: MKN-45, 72 h; in short: as §1
# Tubulin = assay: Inhibition of tubulin polymerization in presence of microtubule associated proteins after 30 mins; format: protein-complex assay, Homo sapiens
# Tubulin (Homo sapiens) = Tubulin (Homo sapiens) (UniProt P68371+Q9H4B7+P0DPH7+P68366+Q13509+Q71U36+P04350+Q3ZCM7+P07437+P68363+Q9BQE3+Q6PEY2+Q13885+Q9BVA1+Q9BUF5); assay: Displacement of [3H]colchicine from tubulin at 5 uM; format: protein-complex assay
IC50 (KB),IC50 (NCI-H460),IC50 (HT-29),IC50 (MKN-45),IC50 (Tubulin),Activity (Tubulin (Homo sapiens)),Structure (SMILES),IC50 [1],IC50 (TSGH)
13.6 nM,14.1 nM,10.5 nM,11.2 nM,1100 nM,84%,COc1cc(C(=O)c2ccc3c(ccn3C)c2)cc(OC)c1OC,12.5 nM,13.4 nM
39 nM,39 nM,34 nM,33 nM,1800 nM,78%,COc1cc(C(=O)c2ccc3c(ccn3CO)c2)cc(OC)c1OC,35 nM,43 nM
2900 nM,2100 nM,1700 nM,1500 nM,,,COc1cc(C(=O)c2cc3ccccc3[nH]2)cc(OC)c1OC,2800 nM,1800 nM
310 nM,295 nM,250 nM,210 nM,,,COc1cc(C(=O)c2cccc3cc[nH]c23)cc(OC)c1OC,284 nM,310 nM
104 nM,112 nM,100 nM,88 nM,2200 nM,71%,COc1cc(C(=O)c2ccc3[nH]ccc3c2)cc(OC)c1OC,111 nM,103 nM
1900 nM,2000 nM,1800 nM,680 nM,,,CCCn1ccc2cc(C(=O)c3cc(OC)c(OC)c(OC)c3)ccc21,2100 nM,1500 nM
,,,,,89%,COc1ccc(/C=C\c2cc(OC)c(OC)c(OC)c2)cc1O,,
> 10000 nM,> 10000 nM,> 10000 nM,> 10000 nM,,,COc1cc(C(=O)c2ccc3c(ccn3CCC(=O)O)c2)cc(OC)c1OC,> 10000 nM,> 10000 nM
1600 nM,1700 nM,1000 nM,980 nM,,,COc1cc(C(=O)c2c[nH]c3ccccc23)cc(OC)c1OC,1500 nM,1100 nM
510 nM,520 nM,330 nM,480 nM,,,COc1cc(C(=O)c2ccc3cc[nH]c3c2)cc(OC)c1OC,452 nM,430 nM
> 10000 nM,> 10000 nM,9600 nM,5200 nM,,,COc1cc(C(=O)n2ccc3ccccc32)cc(OC)c1OC,> 10000 nM,8400 nM
520 nM,530 nM,460 nM,396 nM,,,COc1cc(C(=O)c2ccc3c(ccn3CC(=O)O)c2)cc(OC)c1OC,476 nM,548 nM
22.1 nM,28.8 nM,22.4 nM,21.6 nM,1900 nM,75%,COc1cc(C(=O)c2cccc3c2ccn3C)cc(OC)c1OC,26.1 nM,26.9 nM
36 nM,38 nM,32 nM,31 nM,1200 nM,81%,CCn1ccc2cc(C(=O)c3cc(OC)c(OC)c(OC)c3)ccc21,40 nM,41 nM
50.7 nM,53.8 nM,46.4 nM,49.1 nM,2000 nM,74%,COc1cc(C(=O)c2cccc3[nH]ccc23)cc(OC)c1OC,51.4 nM,54.4 nM
1800 nM,1600 nM,1200 nM,470 nM,,,COc1cc(C(=O)c2ccc3c(ccn3C(C)C)c2)cc(OC)c1OC,1600 nM,1100 nM
5200 nM,5100 nM,4600 nM,2900 nM,,,COc1cc(C(=O)c2ccc3c(ccn3CCN(C)C)c2)cc(OC)c1OC,4900 nM,4900 nM

Structure (SMILES),IC50 (KB),IC50 (NCI-H460),IC50 (HT-29),IC50 (MKN-45),IC50 (Tubulin),Activity (Tubulin (Homo sapiens)),IC50 [1],IC50 (TSGH)
COc1cc2c(c(OC)c1OC)-c1ccc(OC)c(=O)cc1[C@@H](NC(C)=O)CC2 [COLCHICINE],,19 nM,,13 nM,,,120 nM,
